Results from ChEMBL document CHEMBL1135483, “N-Substituted 4-amino-3,3-dipropyl-2(3H)-furanones: new positive allosteric modulators of the GABA(A) receptor sharing electrophysiological properties with the anticonvulsant loreclezole” (2002).

Legend:
[1] = target: T1, GABA-A receptor; alpha-1/beta-2/gamma-2 (Rattus norvegicus) (UniProt P18508+P62813+P63138); test: (§1) Percent stimulation of GABA-induced currents in Xenopus Oocytes expressing rat GABA-A receptor alpha-1-beta-2-gamma-2 subunits at 200 uM; type: functional, cell-based
In short: (§2)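 Oocytes expressing recombinant rat α1β2γ2 GABA-A receptors (cRNA injected in 5 mM K-Hepes, pH 6.8) were recorded by two-electrode voltage clamp at -80 mV in 90 mM NaCl, 1 mM KCl, 1 mM MgCl2, 1 mM CaCl2, 10 mM Na-Hepes, pH 7.4. Compound was co-applied with GABA at 2-4% of maximal current for 20 s, then 4 min washout. Values are the mean of three assays ± SEM.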

[2] = target: T2, GABA-A receptor; anion channel (Rattus norvegicus) (UniProt O09028+P15431+P18506+P18508+P19969+P20236+P23574+P23576+P28471+P28473+P30191+P62813+P63079+P63138+Q91ZM7+Q9ES14); test: Displacement of [35S]TBPS from Gamma-aminobutyric acid A (GABA-A) receptor of rat brain membranes at 100 uM; type: cell membranes; settings: Membrane
In short: (§3)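 Rat cerebellum or forebrain (brain minus cerebellum) membranes, about 1 mg/mL protein, were incubated with 2 nM [35S]-TBPS in 50 mM Tris-citrate pH 7.4 plus 200 mM NaBr for 180 min at room temperature. Nonspecific binding was defined with 10 µM TBPS. Samples were filtered on GF/B and counted by scintillation. Result is % displacement; at least three experiments in triplicate.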

[3] = target: T1, GABA-A receptor; alpha-1/beta-2/gamma-2 (Rattus norvegicus); test: Percent stimulation of GABA-induced currents in Xenopus Oocytes expressing rat GABA-A receptor alpha-1-beta-2-gamma-2 subunits at 20 uM; type: functional, cell-based
In short: (§4)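 Xenopus laevis oocytes were injected with cRNA for rat receptor subunits and recorded by two-electrode voltage clamp at -80 mV. Bath was 90 mM NaCl, 1 mM KCl, 1 mM MgCl2, 1 mM CaCl2, 10 mM Na-Hepes pH 7.4. GABA giving about 2-4% of maximal current was applied for 20 s alone or with compound, with 4 min washout. Result is % change in current; average of three.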

[4] = target: T2, GABA-A receptor; anion channel (Rattus norvegicus); test: (§5) Displacement of [3H]muscimol from Gamma-aminobutyric acid A (GABA-A) receptor of rat brain membranes at 100 uM; type: cell membranes; settings: Membrane
In short: (§6)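 Cerebellar or forebrain rat membranes, about 1 mg/mL protein, were incubated 90 min at 4 °C with 2 nM [3H]muscimol in 50 mM Tris-citrate pH 7.4 with 150 mM NaCl. Nonspecific binding was taken with 10 µM GABA. Filters were rinsed twice with ice-cold buffer and counted by scintillation. Result is % displacement or stimulation; at least three experiments in triplicate.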

[5] = target: T1, GABA-A receptor; alpha-1/beta-2/gamma-2 (Rattus norvegicus); test: as §1; type: functional, cell-based; in short: as §2; remark: listed apart in the source
[6] = target: T1, GABA-A receptor; alpha-1/beta-2/gamma-2 (Rattus norvegicus); test: Percent stimulation of GABA-induced currents in Xenopus Oocytes expressing rat GABA-A receptor alpha-1-beta-2-gamma-2 subunits at 2 uM; type: functional, cell-based; in short: as §2
[7] = target: T1, GABA-A receptor; alpha-1/beta-2/gamma-2 (Rattus norvegicus); test: as §1; type: functional, cell-based; in short: as §2; remark: listed apart in the source
[8] = target: T2, GABA-A receptor; anion channel (Rattus norvegicus); test: Displacement of [3H]flunitrazepam from GABA-A receptor of rat brain membranes at 100 uM; type: cell membranes; settings: Membrane
In short: as §6, with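 “[3H]flunitrazepam” for “[3H]muscimol”, “set” for “taken”, “diazepam. Samples” for “GABA. Filters”, “filtered on GF/B” for “rinsed twice with ice-cold buffer”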

[9] = target: T1, GABA-A receptor; alpha-1/beta-2/gamma-2 (Rattus norvegicus); test: Percent stimulation of GABA-induced currents in Xenopus Oocytes expressing rat GABA-A receptor alpha-1-beta-2-gamma-2 subunits at 100 uM; type: functional, cell-based; in short: as §4
[10] = test system: GABA-A receptor alpha-1/beta-2 (Rattus norvegicus); test: Percent stimulation of GABA-induced currents in Xenopus Oocytes expressing rat GABA-A receptor alpha-1-beta-2 subunits at 100 uM
[11] = Percent stimulation of GABA-induced currents in Xenopus Oocytes expressing mutant rat GABA-A receptor alpha-1-beta-2(N265S) subunits at 100 uM; type: functional; in short: as §4
Rattus norvegicus [12] = species on record: Rattus norvegicus; test: as §5; type: cell membranes; settings: Membrane; in short: as §6
[13] = target: T2, GABA-A receptor; anion channel (Rattus norvegicus); test: Displacement of [3H]flunitrazepam from GABA-A receptor of rat forebrain tissue at 100 uM
In short: as §6, with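 “[3H]flunitrazepam” for “[3H]muscimol”, “set” for “taken”, “diazepam. Samples” for “GABA. Filters”, “filtered on GF/B” for “rinsed twice with ice-cold buffer”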

[14] = target: T2, GABA-A receptor; anion channel (Rattus norvegicus); test: Displacement of [3H]flunitrazepam from GABA-A receptor of rat cerebellar tissues at 100 uM; type: protein-complex assay
In short: as §6, with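 “[3H]flunitrazepam” for “[3H]muscimol”, “set” for “taken”, “diazepam. Samples” for “GABA. Filters”, “filtered on GF/B” for “rinsed twice with ice-cold buffer”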

[15] = target: T1, GABA-A receptor; alpha-1/beta-2/gamma-2 (Rattus norvegicus); test: Percent stimulation of GABA-induced currents in Xenopus Oocytes expressing rat GABA-A receptor alpha-1-beta-2-gamma-2 subunits at 5 uM; type: functional, cell-based; in short: as §4
[16] = target: T2, GABA-A receptor; anion channel (Rattus norvegicus); test: Displacement of [3H]-muscimol from Gamma-aminobutyric acid A (GABA-A) receptor of Rat forebrain at 100 uM; in short: as §6
Rattus norvegicus [17] = species on record: Rattus norvegicus; test: Displacement of [35S]TBPS from Gamma-aminobutyric acid A (GABA-A) receptor of rat forebrain tissue at 100 uM; in short: as §3
Rattus norvegicus [18] = species on record: Rattus norvegicus; test: Displacement of [35S]-TBPS from Gamma-aminobutyric acid A (GABA-A) receptor of rat cerebellar tissue at 100 uM; in short: as §3
[19] = target: T1, GABA-A receptor; alpha-1/beta-2/gamma-2 (Rattus norvegicus); test: Percent stimulation of GABA-induced currents in Xenopus Oocytes expressing rat GABA-A receptor alpha-1-beta-2-gamma-2 subunits at 50 uM; type: functional, cell-based; in short: as §4

Row | SMILES | Stimulation [1] [%] | Displacement [2] [%] | Displacement [4] [%] | Displacement [8] [%] | further results
1 | CCC1(C)CCSC1=O (centres undefined) | 352 | 25 | 0 | 0 | Stimulation [3]: 39%; Stimulation [5]: 386%; Stimulation [6]: 10%; Stimulation [7]: 192%
2 | CCCC1(CCC)C(=O)OC[C@@H]1NC(=O)OCc1ccccc1 [listing 1 of 2 here] | – | – | – | – | Stimulation [10]: 324%; Stimulation [9]: 279%
3 | CCCC1(CCC)C(=O)OC[C@H]1NS(=O)(=O)c1ccc(OC)cc1 (racemic) | -22 | 80 | 0 | 0 | –
4 | C=CC[C@H]1C(=O)OC[C@H]1NCc1ccccc1 (racemic) | 73 | 60 | 0 | 0 | –
5 | CCCC1(CCC)C(=O)OC[C@H]1NS(=O)(=O)c1ccc(Cl)cc1 (racemic) | – | 85 | 0 | -25 | Stimulation [15]: 23%
6 | C=CCC1(CC=C)C(=O)OC[C@H]1NCc1ccccc1 (racemic) | 115 | 60 | 0 | -14 | –
7 | C=CC[C@@H]1C(=O)OC[C@H]1NCc1ccccc1 (racemic) | -1 | – | – | – | –
8 | CCCC1(CCC)C(=O)OC[C@H]1NC(=O)c1ccccc1 (racemic) | 420 | 65 | – | -15 | Displacement [16]: 0%; Stimulation [11]: 648%; Stimulation [3]: 207%; Stimulation [10]: 557%; Stimulation [5]: 420%; Stimulation [6]: 17%
9 | CCCC1(CCC)C(=O)OC[C@@H]1NC(=O)OCc1ccccc1 [listing 2 of 2 here] | – | – | – | – | Stimulation [11]: 123%
10 | CCCC1(CCC)C(=O)OC[C@H]1NS(=O)(=O)c1cccs1 (racemic) | -16 | – | – | – | –
11 | O=C1C[C@H](NCc2ccccc2)CO1 (racemic) | 0 | – | – | – | –
12 | O=C1C[C@H](NC(=O)OCc2ccccc2)CO1 (racemic) | 47 | – | – | – | –
13 | CCCC1(CCC)C(=O)OC[C@H]1NS(=O)(=O)c1ccc(C(F)(F)F)cc1 (racemic) | -44 | – | 0 | -20 | Displacement (Rattus norvegicus [17]): 70%; Displacement (Rattus norvegicus [18]): 40%
14 | CCCC1(CCC)C(=O)OC[C@H]1NC(=O)OCc1ccccc1 | – | – | – | – | Stimulation [9]: 104%
15 | CCCC1(CCC)C(=O)OC[C@H]1NS(=O)(=O)c1ccc2ccccc2c1 (racemic) | – | 75 | 0 | 0 | Stimulation [19]: 4%

Second part, led by results:

Row | Stimulation [1] [%] | Displacement [2] [%] | Displacement [4] [%] | Displacement [8] [%] | SMILES | further results
16 | – | 70 | 0 | 0 | CCCC1(CCC)C(=O)OC[C@@H]1NC(=O)OCc1ccccc1 (stereo in doubt) | Stimulation [9]: 279%
17 | -1 | – | – | – | CCCC1(CCC)C(=O)OC[C@H]1NS(=O)(=O)N(C)C (racemic) | –
18 | 46 | – | – | – | CCCC1(CCC)C(=O)OC[C@H]1NC(=O)OC(C)(C)C (racemic) | –
19 | 765 | 50 | – | – | C=CCOC(=O)N[C@@H]1COC(=O)C1(CCC)CCC (racemic) | Stimulation [11]: 627%; Stimulation [3]: 229%; Displacement (Rattus norvegicus [12]): 0%; Stimulation [10]: 2130%; Stimulation [5]: 765%; Stimulation [6]: 26%; Stimulation [13]: 15%; Stimulation [14]: 0%
20 | 426 | 30 | 0 | 0 | CCCC1(CCC)C(=O)OC[C@H]1NC(=O)OCC (racemic) | –
21 | 330 | 75 | – | -25 | CCCC1(CCC)C(=O)OC[C@H]1NC(=O)Oc1ccccc1 (racemic) | Displacement [16]: 0%
